Test results reported in ChEMBL document CHEMBL3120124, “Lead optimization of HMBA to develop potent HEXIM1 inducers” (Bioorg Med Chem Lett, 2014).

What was measured:
[1] = biological target: T1, Protein HEXIM1 (Homo sapiens) (UniProt O94992); test: Induction of HEXIM1 protein expression in human LNCAP cells at 5 mM after 24 hrs by Western blotting analysis relative to control; format: cell-based
T1 sequence (whole entry): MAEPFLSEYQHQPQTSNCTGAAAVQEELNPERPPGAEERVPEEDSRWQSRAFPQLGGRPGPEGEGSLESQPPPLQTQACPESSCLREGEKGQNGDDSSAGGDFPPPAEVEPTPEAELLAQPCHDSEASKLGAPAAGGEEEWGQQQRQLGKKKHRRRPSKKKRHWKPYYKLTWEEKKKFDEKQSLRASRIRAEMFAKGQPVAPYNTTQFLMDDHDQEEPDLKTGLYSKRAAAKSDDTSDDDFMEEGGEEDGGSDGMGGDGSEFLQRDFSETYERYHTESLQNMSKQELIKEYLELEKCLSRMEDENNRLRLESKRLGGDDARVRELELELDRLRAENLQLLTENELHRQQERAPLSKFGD

[2] = biological target: T1, Protein HEXIM1 (Homo sapiens); test: Induction of HEXIM1 protein expression in human LNCAP cells at 1 mM after 24 hrs by Western blotting analysis relative to control; format: cell-based
[3] = biological target: T1, Protein HEXIM1 (Homo sapiens); test: Induction of HEXIM1 protein expression in human LNCAP cells at 0.5 mM after 24 hrs by Western blotting analysis relative to control; format: cell-based
Summary of the method: (§1)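 LNCaP prostate cancer cells were treated for 24 h with vehicle, HMBA (5 mM; positive control) or analog at 500 μM, and selected analogs also at 100 μM. HEXIM1 was assessed by Western blot of cell extracts using a HEXIM1 antibody, with β-actin as loading control. Band intensities were quantified by densitometry. Representative of three independent experiments.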

[4] = biological target: T1, Protein HEXIM1 (Homo sapiens); test: Induction of HEXIM1 protein expression in human LNCAP cells at 500 uM after 24 hrs by Western blotting analysis relative to control; format: cell-based; summary of the method: as §1
[5] = Solubility of the compound in water; format: physicochemical
Summary of the method: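 Aqueous solubility was judged by the absence of precipitation in LNCaP cell culture medium at 100 μM.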

[6] = biological target: T1, Protein HEXIM1 (Homo sapiens); test: Induction of HEXIM1 protein expression in human LNCAP cells at 100 uM after 24 hrs by Western blotting analysis relative to control; format: cell-based; summary of the method: as §1
LNCaP = test: Cytotoxicity against human LNCAP cells assessed as change in cell morphology at 500 uM; format: cell-based
[7] = biological target: T1, Protein HEXIM1 (Homo sapiens); test: Induction of HEXIM1 protein expression in human LNCAP cells at 0.05 mM after 24 hrs by Western blotting analysis relative to control; format: cell-based
[8] = biological target: T1, Protein HEXIM1 (Homo sapiens); test: Induction of HEXIM1 protein expression in human LNCAP cells at 0.1 mM after 24 hrs by Western blotting analysis relative to control; format: cell-based
[9] = biological target: T1, Protein HEXIM1 (Homo sapiens); test: Induction of HEXIM1 protein expression in human LNCAP cells after 24 hrs by Western blotting analysis; format: cell-based

Q: Which fold change (FC) [1] does the source give for CC(=O)NCCCCCCNC(C)=O here?
A: 2.21

Q: What about the fold change (FC) [2] of the same compound?
A: 23.6

Q: What about the fold change (FC) [3] of the same compound?
A: 8.15

Q: Which fold change (FC) [4] does the source give for CC(=O)N(C)CCCN(C)C(C)=O here?
A: 0.44

Q: For CC(=O)NCCCCCCNC(=O)c1ccc(Cl)c([N+](=O)[O-])c1, which fold change (FC) [4] is on record?
A: 0.08

Q: With CC(=O)NCCCCCCNC(=O)Oc1ccc(-c2ccccc2)cc1 as the compound, how does the fold change (FC) [4] read?
A: 1.07

Q: What about the solubility [5] of the same compound?
A: > 100 µM

Q: What about the fold change (FC) [6] of the same compound?
A: 0.61

Q: Which results are given for CC(=O)N(C)Cc1ccc(CN(C)C(C)=O)cc1?
A: fold change (FC) [4]: 2.2; solubility [5]: > 100 µM; fold change (FC) [6]: 3.8

Q: Which results are given for CN(Cc1ccc(CN(C)S(C)(=O)=O)cc1)S(C)(=O)=O?
A: fold change (FC) [4]: 1.39; solubility [5]: > 100 µM; fold change (FC) [6]: 2

Q: For CC(=O)N(C)CCCCCCN(C)C(C)=O, which fold change (FC) [4] is on record?
A: 0.25

Q: For CC(=O)NC1CCC(NC(C)=O)CC1 (configuration not stated), which fold change (FC) [4] is on record?
A: 1.88

Q: And the solubility [5]?
A: > 100 µM

Q: And the fold change (FC) [6]?
A: 0.06

Q: What does the source list for CN(CCCN(C)S(C)(=O)=O)S(C)(=O)=O?
A: fold change (FC) [4]: 2.86; solubility [5]: > 100 µM; fold change (FC) [6]: 0.67

Q: Which fold change (FC) [4] does the source give for CC(=O)NCCCCCNC(C)=O here?
A: 0.12

Q: With O=C(NCCCCCCNC(=O)c1ccccc1)c1ccccc1 as the compound, how does the fold change (FC) [4] read?
A: 0.46

Q: What does the source list for COc1ccc(C(=O)NCCCCCCNC(C)=O)cc1?
A: fold change (FC) [4]: 1.93; Activity (LNCaP): Toxic

Q: With COc1ccc(CC(=O)NCCCCCCNC(C)=O)cc1 as the compound, how does the fold change (FC) [4] read?
A: 2.8

Q: What about the fold change (FC) [7] of the same compound?
A: 1.72

Q: And the fold change (FC) [8]?
A: 12.6

Q: What about the fold change (FC) [3] of the same compound?
A: 26.6

Q: And the solubility [5]?
A: > 100 µM

Q: And the Activity [9]?
A: Dose-dependent effect

Q: And the fold change (FC) [6]?
A: 1.16

Q: Which fold change (FC) [4] does the source give for CS(=O)(=O)NCC1CCC(CNS(C)(=O)=O)CC1 (configuration not stated) here?
A: 1.24

Q: For CS(=O)(=O)NCCCCCCNS(C)(=O)=O, which fold change (FC) [4] is on record?
A: 0.31

Q: Which results are given for CN(CCCCCCN(C)S(C)(=O)=O)S(C)(=O)=O?
A: fold change (FC) [4]: 0.97; solubility [5]: > 100 µM; fold change (FC) [6]: 1.55

Q: Which fold change (FC) [4] does the source give for CS(=O)(=O)NCc1ccc(CNS(C)(=O)=O)cc1 here?
A: 0.16

Q: What does the source list for CCCC(=O)NCCCCCCNC(=O)CCC?
A: fold change (FC) [4]: 4.89; solubility [5]: > 100 µM; Activity [9]: Dose-dependent effect; fold change (FC) [6]: 1.23

Q: For CC(=O)NCc1ccc(CNC(C)=O)cc1, which fold change (FC) [4] is on record?
A: 0.4

Q: For CC(=O)NCC1CCC(CNC(C)=O)CC1 (configuration not stated), which fold change (FC) [4] is on record?
A: 2.14

Q: What about the Activity (LNCaP) of the same compound?
A: Toxic

Q: For CC(=O)N(C)C1CCC(N(C)C(C)=O)CC1 (configuration not stated), which fold change (FC) [4] is on record?
A: 3.09

Q: And the solubility [5]?
A: > 100 µM

Q: What about the fold change (FC) [6] of the same compound?
A: 0.43

Q: Which fold change (FC) [4] does the source give for CCC(=O)NCCCCCCNC(=O)CC here?
A: 4.45

Q: What about the solubility [5] of the same compound?
A: > 100 µM

Q: And the Activity [9]?
A: Dose-dependent effect

Q: And the fold change (FC) [6]?
A: 1.34

Q: Which fold change (FC) [4] does the source give for CN(CCCCCN(C)S(C)(=O)=O)S(C)(=O)=O here?
A: 0.05

Q: With CS(=O)(=O)NCCCCCNS(C)(=O)=O as the compound, how does the fold change (FC) [4] read?
A: 0.22

Q: For CS(=O)(=O)NCCCNS(C)(=O)=O, which fold change (FC) [4] is on record?
A: 4.45

Q: And the solubility [5]?
A: > 100 µM

Q: What about the fold change (FC) [6] of the same compound?
A: 0.21

Q: Which results are given for CN(C1CCC(N(C)S(C)(=O)=O)CC1)S(C)(=O)=O (configuration not stated)?
A: fold change (FC) [4]: 1.27; solubility [5]: > 100 µM; fold change (FC) [6]: 1.22

Q: For CC(=O)NCCCNC(C)=O, which fold change (FC) [4] is on record?
A: 0.68

Q: For CC(=O)N(C)CC1CCC(CN(C)C(C)=O)CC1 (configuration not stated), which fold change (FC) [4] is on record?
A: 1.38

Q: What does the source list for CN(CC1CCC(CN(C)S(C)(=O)=O)CC1)S(C)(=O)=O (configuration not stated)?
A: fold change (FC) [4]: 3.09; solubility [5]: > 100 µM; fold change (FC) [6]: 0.41

Q: For CC(=O)N(C)CCCCCN(C)C(C)=O, which fold change (FC) [4] is on record?
A: 0.05

Q: Which fold change (FC) [4] does the source give for CS(=O)(=O)NC1CCC(NS(C)(=O)=O)CC1 (configuration not stated) here?
A: 0.67
